Reference: ChEMBL document CHEMBL1156948, “Statistical molecular design of a focused salicylidene acylhydrazide library and multivariate QSAR of inhibition of type III secretion in the Gram-negative bacterium Yersinia” (Bioorg Med Chem, 2010)
The source made the active and inactive calls.

Tests used:
[1] = tested on: Yersinia pseudotuberculosis; experiment: Antibacterial activity against Yersinia pseudotuberculosis expressing pIB102 at 50 uM after 23 hrs by broth dilution assay; format: functional, organism-based
Method in brief: (§1)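 Wild-type pIB102 grown overnight in LB at room temperature, diluted to OD600 = 0.1 in LB with 2.5 mM CaCl2. Compound added from DMSO stock to final 50 and 100 µM. Incubated at 37 °C with absorbance at 595 nm read over 23 h.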

[2] = tested on: Yersinia pseudotuberculosis YPIII; experiment: Inhibition of T3S in Yersinia pseudotuberculosis YPIII expressing yopE-luxAB at 100 uM after 3 hrs by luciferase reporter gene assay
Method in brief: (§2)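 Strain YPIII pIB102 (yopE-luxAB) grown overnight at room temperature in BHI with 5 mM EGTA and 20 mM MgCl2 (calcium depletion), adjusted to OD600 0.088–0.095. Compound added from DMSO at 1.56–200 µM final (eight concentrations). Shaken 1 h at room temperature, then 2 h at 37 °C. Decanal added and light emission read immediately. Triplicates, repeated at least three times.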

[3] = tested on: Yersinia pseudotuberculosis YPIII; experiment: Inhibition of T3S in Yersinia pseudotuberculosis YPIII expressing yopE-luxAB at 3.13 uM after 3 hrs by luciferase reporter gene assay; method in brief: as §2
Escherichia coli [4] = experiment: Antibacterial activity against Enterotoxigenic Escherichia coli infected in mouse J774 cells assessed as inhibition of bacteria-induced cell death at 25 to 100 uM after 14 hrs using calcein AM staining by fluorescence microscopy; format: functional, organism-based
Method in brief: (§3)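 J774A macrophages (4×10⁴/well, DMEM with 10% FCS, gentamicin 3 µg/mL, 24 h at 37 °C, 5% CO2) washed with PBS, then given fresh DMEM with compound plus bacteria (OD600 0.002), final 25, 50, 100 µM, DMSO below 0.5%. ETEC grown overnight in LB at 37 °C, diluted and grown 3 h. 14 h at 37 °C, 5% CO2; CalceinAM 40 min, fluorescence 485/535 nm, confirmed by microscopy; uninfected cells = 100% viability; gentamicin 5 µg/mL rescue control.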

Escherichia coli [5] = experiment: Antibacterial activity against Escherichia coli DH5[alpha] at 50 uM after 23 hrs by broth dilution assay; format: functional, organism-based
Method in brief: (§4)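 Overnight LB culture of E. coli DH5α grown at 37 °C, diluted to OD600 0.1 in LB with 2.5 mM CaCl2; compound added from DMSO stock to final 50 or 100 µM. Incubated at 37 °C with absorbance at 595 nm followed over 23 h.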

[6] = tested on: Yersinia pseudotuberculosis; experiment: Antibacterial activity against Yersinia pseudotuberculosis expressing pIB102 at 100 uM after 23 hrs by broth dilution assay; format: functional, organism-based; method in brief: as §1
[7] = tested on: Yersinia pseudotuberculosis; experiment: Antibacterial activity against Yersinia pseudotuberculosis expressing pIB102 infected in mouse J774 cells assessed as inhibition of bacteria-induced cell death at 50 uM after 14 hrs using calcein AM staining by fluorescence microscopy; format: functional, organism-based
Method in brief: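 J774A macrophages (4 × 10^4 cells/well) grown 24 h in DMEM/10% FCS/gentamicin. Wild-type pIB102 grown in LB plus kanamycin overnight at room temperature, diluted 1/10 in DMEM, shaken 1 h at room temperature then 2 h at 37 °C. Added at OD600 = 0.002 with compound (25, 50, 100 µM final; DMSO <0.5%). Incubated 14 h, 37 °C, 5% CO2. CalceinAM 40 min, fluorescence 485/535 nm; uninfected cells = 100% viability.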

J774 = experiment: Cytotoxicity against mouse J774 cells at 25 to 100 uM after 14 hrs using calcein AM staining by fluorescence microscopy; format: cell-based; conditions: j774, 14 h; method in brief: as §3
[8] = tested on: Yersinia pseudotuberculosis YPIII; experiment: Inhibition of T3S in Yersinia pseudotuberculosis YPIII expressing yopE-luxAB at 6.25 uM after 3 hrs by luciferase reporter gene assay; method in brief: as §2
[9] = tested on: Yersinia pseudotuberculosis YPIII; experiment: Inhibition of T3S in Yersinia pseudotuberculosis YPIII expressing yopE-luxAB at 50 uM after 3 hrs by luciferase reporter gene assay; method in brief: as §2
[10] = tested on: Yersinia pseudotuberculosis YPIII; experiment: Inhibition of T3S in Yersinia pseudotuberculosis YPIII expressing yopE-luxAB at 200 uM after 3 hrs by luciferase reporter gene assay; method in brief: as §2
[11] = tested on: Yersinia pseudotuberculosis YPIII; experiment: Inhibition of T3S in Yersinia pseudotuberculosis YPIII expressing yopE-luxAB at 12.5 uM after 3 hrs by luciferase reporter gene assay; method in brief: as §2
[12] = tested on: Yersinia pseudotuberculosis YPIII; experiment: Inhibition of T3S in Yersinia pseudotuberculosis YPIII expressing yopE-luxAB at 25 uM after 3 hrs by luciferase reporter gene assay; method in brief: as §2
Escherichia coli [13] = experiment: Antibacterial activity against Escherichia coli DH5[alpha] at 100 uM after 23 hrs by broth dilution assay; format: functional, organism-based; method in brief: as §4
[14] = Aqueous solubility at 200 uM; format: physicochemical; conditions: buffer
[15] = tested on: Yersinia pseudotuberculosis YPIII; experiment: Inhibition of T3S in Yersinia pseudotuberculosis YPIII expressing yopE-luxAB at 1.56 uM after 3 hrs by luciferase reporter gene assay; method in brief: as §2
[16] = target: Tyrosine-protein phosphatase YopH (Yersinia pseudotuberculosis serotype I (strain IP32953)) (UniProt P08538); experiment: Inhibition of YopH in Yersinia pseudotuberculosis YPIII expressing yopE-luxAB treated 3 hrs before substrate addition measured after 15 mins by microplate reader
Method in brief: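 Same calcium-depleted YPIII pIB102 cultures and compound exposure (1 h room temperature, then 2 h 37 °C). An aliquot of the bacterial suspension was mixed with 25 mM p-nitrophenyl phosphate, 40 mM MES pH 5.0, 1.6 mM DTT. Incubated 15 min at 37 °C, quenched with 1 M NaOH, absorbance read at 405 nm. Triplicates, repeated at least three times.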

Tyrosine-protein phosphatase YopH (Yersinia pseudotuberculosis serotype I (strain IP32953)), sequence (P08538 whole entry): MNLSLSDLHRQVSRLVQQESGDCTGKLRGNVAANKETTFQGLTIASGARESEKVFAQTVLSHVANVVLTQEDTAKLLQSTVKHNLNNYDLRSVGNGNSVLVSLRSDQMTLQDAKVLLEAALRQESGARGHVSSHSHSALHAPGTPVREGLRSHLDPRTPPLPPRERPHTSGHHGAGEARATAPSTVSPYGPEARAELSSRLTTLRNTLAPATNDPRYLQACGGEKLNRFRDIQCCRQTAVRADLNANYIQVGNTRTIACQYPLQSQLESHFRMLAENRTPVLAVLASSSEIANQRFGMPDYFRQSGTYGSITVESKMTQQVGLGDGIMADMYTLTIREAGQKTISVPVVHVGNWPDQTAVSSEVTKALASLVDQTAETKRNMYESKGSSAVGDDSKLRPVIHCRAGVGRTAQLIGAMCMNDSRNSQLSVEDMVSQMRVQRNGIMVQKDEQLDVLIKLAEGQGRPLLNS

SMILES	Activity [1]	inhibition [2] [%]	inhibition [3] [%]	inhibition (Escherichia coli [4])	Activity (Escherichia coli [5])	Activity [6]	inhibition [7]	Activity (J774)	inhibition [8] [%]	inhibition [9] [%]	inhibition [10] [%]	inhibition [11] [%]	inhibition [12] [%]	Activity (Escherichia coli [13])	solubility [14]	inhibition [15] [%]	inhibition [16]
CC(C)(C)c1cc(/C=N/NC(=O)c2cccc(C(F)(F)F)c2)c(O)c(C(C)(C)C)c1	inactive	11	-10	inactive	inactive	inactive	inactive	Non-toxic	3	9	2	7	6	inactive	–	–	–
COc1ccc(Br)c(/C=N/NC(=O)c2snnc2C)c1O	inactive	71	14	–	inactive	inactive	–	–	19	60	–	21	34	inactive	Insoluble	-5	–
O=C(CCc1ccc(F)cc1)N/N=C/c1cc(F)cc(Cl)c1O	inactive	90	2	inactive	inactive	inactive	inactive	Non-toxic	-1	63	94	10	15	inactive	–	-6	–
O=C(N/N=C/c1cc(I)cc(I)c1O)c1cc(Cl)cc(Cl)c1	inactive	21	12	–	inactive	inactive	–	–	15	26	–	17	23	inactive	Insoluble	0	inactive
COc1cccc(C(=O)N/N=C/c2cccc(F)c2O)c1	inactive	58	7	inactive	inactive	inactive	Active	Non-toxic	9	45	74	11	17	inactive	–	-2	–
O=C(N/N=C/c1cc(Br)ccc1O)c1ccncc1	inactive	95	14	–	inactive	inactive	Active	Non-toxic	13	87	98	24	43	inactive	–	-8	–
O=C(COc1ccc([N+](=O)[O-])cc1)N/N=C/c1cccc(F)c1O	inactive	95	-5	inactive	inactive	inactive	Active	Non-toxic	6	84	97	4	25	inactive	–	–	Active
